{"data": "Measurements of several laboratories", "PIK3CA H1047Y": "Phosphatidylinositol 4,5-bisphosphate 3-kinase catalytic subunit alpha isoform (PIK3CA, Homo sapiens, UniProt P42336, H1047Y)", "PIK3CA": "Phosphatidylinositol 4,5-bisphosphate 3-kinase catalytic subunit alpha isoform (PIK3CA, Homo sapiens, UniProt P42336)", "PIK3CA C420R": "Phosphatidylinositol 4,5-bisphosphate 3-kinase catalytic subunit alpha isoform (PIK3CA, Homo sapiens, UniProt P42336, C420R)", "PIK3CA H1047L": "Phosphatidylinositol 4,5-bisphosphate 3-kinase catalytic subunit alpha isoform (PIK3CA, Homo sapiens, UniProt P42336, H1047L)", "PIK3CA Q546K": "Phosphatidylinositol 4,5-bisphosphate 3-kinase catalytic subunit alpha isoform (PIK3CA, Homo sapiens, UniProt P42336, Q546K)", "PIK3CA E545K": "Phosphatidylinositol 4,5-bisphosphate 3-kinase catalytic subunit alpha isoform (PIK3CA, Homo sapiens, UniProt P42336, E545K)", "PIK3CA I800L": "Phosphatidylinositol 4,5-bisphosphate 3-kinase catalytic subunit alpha isoform (PIK3CA, Homo sapiens, UniProt P42336, I800L)", "PIK3CA E545A": "Phosphatidylinositol 4,5-bisphosphate 3-kinase catalytic subunit alpha isoform (PIK3CA, Homo sapiens, UniProt P42336, E545A)"}
{"SMILES": "O=C(c1ccc(Nc2nccc(-c3cc4ccccc4s3)n2)cc1)N1CCC(N2CCCC2)CC1", "target": "PIK3CA H1047Y", "assay": "binding, competition with immobilised ligand", "conditions": "1 µM", "remaining binding [%]": 61}
{"SMILES": "N#Cc1ccccc1CSc1nnc2c(n1)[nH]c1ccccc12", "target": "PIK3CA", "assay": "binding, competition with immobilised ligand", "conditions": "10 µM", "remaining binding [%]": 100}
{"SMILES": "Cc1nc(Cc2cccc(C(F)(F)F)c2)sc1-c1ccc(C(N)=O)nc1", "target": "PIK3CA C420R", "assay": "cell-free assay, competition with immobilised ligand", "conditions": "1 µM", "remaining binding [%]": 89}
{"SMILES": "C[C@H]1CCN(c2nccc(-c3cnn4ncccc34)n2)C1", "target": "PIK3CA H1047L", "assay": "binding", "conditions": "1 µM", "remaining binding [%]": 69}
{"SMILES": "Cc1c(C(=O)O)cc(-c2ccc(C3CCNCC3)cc2)c2ccc(-c3ccc(C(F)(F)F)cc3)cc12", "target": "PIK3CA H1047Y", "assay": "cell-free assay, competition with immobilised ligand", "conditions": "1 µM", "remaining binding [%]": 100}
{"SMILES": "C=CC(=O)N1CCC(C(=O)NCC(=O)N2CCN(c3nc(-c4cnc(N)nc4C(F)F)nc(N4CCOCC4)n3)CC2)CC1", "target": "PIK3CA Q546K", "assay": "binding, competition with immobilised ligand", "conditions": "1 µM", "remaining binding [%]": 0}
{"SMILES": "O=C(NCc1ncc(C(F)(F)F)cc1Cl)c1ccc2c(c1)C1(CCS(=O)(=O)CC1)[C@H](C1CC1)N2S(=O)(=O)c1ccc(F)cc1", "target": "PIK3CA H1047L", "assay": "cell-free assay, competition with immobilised ligand", "conditions": "1 µM", "remaining binding [%]": 77}
{"SMILES": "O=C(NCCCN1CCOCC1)c1ccc(Nc2ncc(Cl)c(-c3ccc(Cl)s3)n2)cc1", "target": "PIK3CA E545K", "assay": "binding, competition with immobilised ligand", "conditions": "1 µM", "remaining binding [%]": 71}
{"SMILES": "F[C@@H]1CCN(c2nccc(-c3cnn4ncccc34)n2)C1", "target": "PIK3CA I800L", "assay": "binding", "conditions": "1 µM", "remaining binding [%]": 100}
{"SMILES": "CN1CC[C@H](c2c(O)cc(O)c3c(=O)cc(-c4ccccc4Cl)oc23)[C@H](O)C1", "target": "PIK3CA", "assay": "cell-free assay, competition with immobilised ligand", "conditions": "0.1 µM", "remaining binding [%]": 100}
{"SMILES": "O=C(c1ccc(Nc2ncc(Cl)c(-c3cc4ccccc4s3)n2)cc1)N1CCC(N2CCCC2)CC1", "target": "PIK3CA H1047L", "assay": "binding, competition with immobilised ligand", "conditions": "1 µM", "remaining binding [%]": 80}
{"SMILES": "CN(C)c1nccc(-c2cnc3ncccn23)n1", "target": "PIK3CA I800L", "assay": "binding", "conditions": "1 µM", "remaining binding [%]": 63}
{"SMILES": "COCCOc1nc(-c2ccc(Cl)nc2)nc2c1CN(C(=O)c1ncn3ccccc13)CC2", "target": "PIK3CA E545A", "assay": "cell-free assay, competition with immobilised ligand", "conditions": "0.1 µM", "remaining binding [%]": 100}
{"SMILES": "O=C(NCCCN1CCOCC1)c1ccc(Nc2nccc(-c3cc4ccccc4s3)n2)cc1", "target": "PIK3CA E545K", "assay": "binding, competition with immobilised ligand", "conditions": "1 µM", "remaining binding [%]": 40}
{"SMILES": "CN1CCN(c2ccc(Nc3nccc(-c4cccc([N+](=O)[O-])c4)n3)cc2C(F)(F)F)CC1", "target": "PIK3CA I800L", "assay": "binding", "conditions": "10 µM", "remaining binding [%]": 18}
{"SMILES": "CC1=C(C#N)C(c2ccc3c(c2)c(NC(=O)c2ccccc2C)nn3C)C(C#N)=C(C)N1", "target": "PIK3CA Q546K", "assay": "cell-free assay, competition with immobilised ligand", "conditions": "1 µM", "remaining binding [%]": 87}
{"SMILES": "Nc1ncc2c(n1)-c1c([nH]c3ccc(C#CC4CC4)cc13)CCCC2", "target": "PIK3CA E545A", "assay": "binding, competition with immobilised ligand", "conditions": "1 µM", "remaining binding [%]": 89}
{"SMILES": "CN(C)c1ncc(F)c(-c2cnn3ncccc23)n1", "target": "PIK3CA C420R", "assay": "binding", "conditions": "1 µM", "remaining binding [%]": 46}
{"SMILES": "O=C(NCC1CCOCC1)c1n[nH]cc1NC(=O)c1c(F)cccc1F", "target": "PIK3CA I800L", "assay": "binding, competition with immobilised ligand", "conditions": "1 µM", "remaining binding [%]": 77}
{"SMILES": "CNC(=O)[C@@H]1CC[C@@H](n2c(-c3ccc4cnccc4c3)nc3ccc(C(=O)NCc4cccc(C(N)=O)c4)cc32)C1", "target": "PIK3CA E545A", "assay": "binding, competition with immobilised ligand", "conditions": "1 µM", "remaining binding [%]": 89}
{"SMILES": "CN1CCN(c2ccc(Nc3nccc(-c4ccccc4)n3)cc2C(F)(F)F)CC1", "target": "PIK3CA I800L", "assay": "binding", "conditions": "10 µM", "remaining binding [%]": 56}
{"SMILES": "CO[C@@H](C)c1c(Nc2ccc([C@H](N(C)C(=O)C3CCS(=O)(=O)CC3)C(F)(F)F)cc2)cnc2cc(Cl)nn12", "target": "PIK3CA C420R", "assay": "cell-free assay, competition with immobilised ligand", "conditions": "1 µM", "remaining binding [%]": 93}
{"SMILES": "O=C(c1ccc(Nc2ncc(Cl)c(-c3ccc(Cl)s3)n2)cc1)N1CCC(N2CCCC2)CC1", "target": "PIK3CA E545K", "assay": "binding, competition with immobilised ligand", "conditions": "1 µM", "remaining binding [%]": 70}
{"SMILES": "C[C@@H](c1ccc(-n2cnc3c(N)ncnc32)cc1)N1CCc2nn(C)c(Cc3ccccc3)c2C1=O", "target": "PIK3CA E545K", "assay": "binding, competition with immobilised ligand", "conditions": "0.1 µM", "remaining binding [%]": 67}
{"SMILES": "c1cncc(-c2cccc(Nc3nccc(NC4CCCCC4)n3)c2)c1", "target": "PIK3CA C420R", "assay": "binding, competition with immobilised ligand", "conditions": "10 µM", "remaining binding [%]": 73}
{"SMILES": "CNCc1ccccc1-c1csc([C@H](C)Nc2nc(C)nc3cc(OC)c(OC)cc23)c1", "target": "PIK3CA I800L", "assay": "cell-free assay, competition with immobilised ligand", "conditions": "1 µM", "remaining binding [%]": 81}
{"SMILES": "CCN1CCN(Cc2ccc(C(=O)Nc3ccc(C)c(Oc4ccc5c(c4)CC(=O)N5)c3)cc2C(F)(F)F)CC1", "target": "PIK3CA", "assay": "binding, competition with immobilised ligand", "conditions": "1 µM", "remaining binding [%]": 86}
{"SMILES": "COc1cnc(Nc2cccc(S(N)(=O)=O)c2)nc1N1CCN(c2ccccc2)C(=O)C1", "target": "PIK3CA", "assay": "binding, competition with immobilised ligand", "conditions": "1 µM", "remaining binding [%]": 100}
{"SMILES": "N[C@@H]1CCN(c2nccc(-c3cnn4ncccc34)n2)C1", "target": "PIK3CA Q546K", "assay": "binding", "conditions": "1 µM", "remaining binding [%]": 100}
{"SMILES": "O=C(Nc1c[nH]nc1C(=O)NC1CCNCC1)c1cc(F)cc(F)c1", "target": "PIK3CA I800L", "assay": "binding, competition with immobilised ligand", "conditions": "1 µM", "remaining binding [%]": 81}
{"SMILES": "CN(c1nccc(-c2cnn3ncccc23)n1)C1CC1", "target": "PIK3CA H1047L", "assay": "binding", "conditions": "1 µM", "remaining binding [%]": 100}
{"SMILES": "COc1cnc(Nc2cccc(S(N)(=O)=O)c2)nc1N1CCN(c2ccccc2)CC1", "target": "PIK3CA E545K", "assay": "binding, competition with immobilised ligand", "conditions": "1 µM", "remaining binding [%]": 72}
{"SMILES": "COc1ccnn2ncc(-c3ccnc(N(C)C)n3)c12", "target": "PIK3CA C420R", "assay": "binding", "conditions": "1 µM", "remaining binding [%]": 78}
{"SMILES": "O=C1CCc2cc(Nc3cc(OC4CCOCC4)c([N+](=O)[O-])cc3Cl)ccc2N1", "target": "PIK3CA", "assay": "cell-free assay, competition with immobilised ligand", "conditions": "1 µM", "remaining binding [%]": 79}
{"SMILES": "CN(CCCC(F)(F)F)c1nccc(-c2cnn3ncccc23)n1", "target": "PIK3CA E545K", "assay": "binding", "conditions": "1 µM", "remaining binding [%]": 100}
{"SMILES": "COc1ncc2cc3ccccc3nc2c1C#N", "target": "PIK3CA E545A", "assay": "cell-free assay, competition with immobilised ligand", "conditions": "5 µM", "remaining binding [%]": 99}
